For series [1], the target named is Histone deacetylase (Homo sapiens) (UniProt Q13547+O15379+Q9UBN7+Q92769+Q9UQL6+Q8WUI4+Q9BY41+Q96DB2+P56524+Q9UKV0+Q969S8). Put plainly: Inhibition of HDAC in human HeLa nuclear extract at 10 uM using Boc-Lys(acetyl)-AMC as substrate preincubated for 5 mins followed by substrate addition and measured after 30 mins by fluorescence assay. Type of series: cell-free. In a few lines: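 HeLa nuclear extract mixed with compound and held at 37 °C for 5 min. Boc-Lys(acetyl)-AMC added and incubated 30 min at 37 °C. Quenched with developer containing trypsin and trichostatin A, then 20 min at 37 °C. Fluorescence read at ex 390/em 460 nm; inhibition calculated relative to control wells.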

Series [2] addresses T1, Tyrosine-protein kinase JAK2 (Homo sapiens, UniProt O60674). Put plainly: Inhibition of recombinant human JAK2 using Ulight-CAGAGAIETDKEYYTVKD as substrate measured after 60 mins by LANCE assay. For orientation: In TR-FRET formats the signal depends on donor and acceptor labels being close together.
The subject of series [3] is HEL. Put plainly: Antiproliferative activity against HEL cells harboring JAK2 V617F mutant assessed as reduction in cell viability after 48 hrs by MTT assay. Format: functional, cell-based. The settings on record: Homo sapiens. On the technique in general: Tetrazolium dyes change colour on reduction, which living cells bring about.
For series [4], the system named is K562. Put plainly: Antiproliferative activity against human K562 cells assessed as reduction in cell viability after 48 hrs by MTT assay. Type of series: functional, cell-based. The conditions noted are these: K562, 48 h.
The target in series [5] is T2, Histone deacetylase 2 (Homo sapiens, UniProt Q92769). Put plainly: Inhibition of HDAC2 (unknown origin) using Boc-Lys(acetyl)-AMC as substrate preincubated for 5 mins followed by substrate addition and measured after 30 mins by fluorescence assay.
For series [6], the target named is T3, Histone deacetylase 8 (Homo sapiens, UniProt Q9BY41).
T3 sequence (Q9BY41 whole entry): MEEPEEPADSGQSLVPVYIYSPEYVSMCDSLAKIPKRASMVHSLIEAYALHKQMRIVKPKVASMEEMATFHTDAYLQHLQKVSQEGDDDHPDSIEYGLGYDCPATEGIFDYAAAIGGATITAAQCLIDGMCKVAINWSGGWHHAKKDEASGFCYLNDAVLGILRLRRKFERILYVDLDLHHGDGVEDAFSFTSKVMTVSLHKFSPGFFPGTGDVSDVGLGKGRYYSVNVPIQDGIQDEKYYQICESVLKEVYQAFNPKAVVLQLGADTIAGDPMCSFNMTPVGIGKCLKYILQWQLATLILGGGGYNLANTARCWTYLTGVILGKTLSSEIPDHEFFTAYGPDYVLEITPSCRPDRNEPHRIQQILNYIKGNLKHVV
Put plainly: Inhibition of HDAC8 (unknown origin) using Boc-Lys(trifluoroacetyl)-AMC as substrate preincubated for 5 mins followed by substrate addition and measured after 30 mins by fluorescence assay.

Series [7] addresses T4, Protein deacetylase HDAC6 (Homo sapiens, UniProt Q9UBN7).
T4 sequence (Q9UBN7 whole entry): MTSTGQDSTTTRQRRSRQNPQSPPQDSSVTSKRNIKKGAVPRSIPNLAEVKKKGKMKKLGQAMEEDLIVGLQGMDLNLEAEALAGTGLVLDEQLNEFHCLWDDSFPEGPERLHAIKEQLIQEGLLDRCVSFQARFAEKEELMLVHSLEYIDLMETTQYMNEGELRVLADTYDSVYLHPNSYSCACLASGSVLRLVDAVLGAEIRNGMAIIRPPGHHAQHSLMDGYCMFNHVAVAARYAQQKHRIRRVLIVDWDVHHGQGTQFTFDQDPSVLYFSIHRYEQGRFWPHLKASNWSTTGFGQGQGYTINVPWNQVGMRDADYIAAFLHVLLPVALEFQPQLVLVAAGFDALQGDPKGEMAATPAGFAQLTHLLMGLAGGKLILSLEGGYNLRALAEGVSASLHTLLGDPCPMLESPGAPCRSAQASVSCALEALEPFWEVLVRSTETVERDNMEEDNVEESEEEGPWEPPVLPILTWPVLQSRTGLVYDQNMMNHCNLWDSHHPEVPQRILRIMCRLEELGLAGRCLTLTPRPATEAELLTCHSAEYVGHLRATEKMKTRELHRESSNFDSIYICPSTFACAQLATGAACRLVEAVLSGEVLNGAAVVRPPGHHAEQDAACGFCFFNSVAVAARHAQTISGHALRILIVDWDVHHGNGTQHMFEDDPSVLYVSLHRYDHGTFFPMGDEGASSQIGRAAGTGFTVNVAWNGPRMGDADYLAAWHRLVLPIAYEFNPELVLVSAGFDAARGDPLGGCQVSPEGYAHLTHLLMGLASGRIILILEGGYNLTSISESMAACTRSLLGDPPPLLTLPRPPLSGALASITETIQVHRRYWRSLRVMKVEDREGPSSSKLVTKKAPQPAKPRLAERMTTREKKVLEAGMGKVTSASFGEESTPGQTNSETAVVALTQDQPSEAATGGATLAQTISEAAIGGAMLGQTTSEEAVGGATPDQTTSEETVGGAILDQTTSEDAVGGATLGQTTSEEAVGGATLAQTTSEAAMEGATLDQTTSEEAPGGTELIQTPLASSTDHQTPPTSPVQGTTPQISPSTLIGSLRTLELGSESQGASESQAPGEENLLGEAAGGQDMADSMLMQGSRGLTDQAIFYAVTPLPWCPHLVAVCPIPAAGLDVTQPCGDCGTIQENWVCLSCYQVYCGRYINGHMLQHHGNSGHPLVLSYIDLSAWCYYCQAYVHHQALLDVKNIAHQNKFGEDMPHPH
Put plainly: Inhibition of HDAC6 (unknown origin) using Boc-Lys(acetyl)-AMC as substrate preincubated for 5 mins followed by substrate addition and measured after 30 mins by fluorescence assay.

Series [8] has as its system MOLT-4. Put plainly: Antiproliferative activity against human MOLT4 cells assessed as reduction in cell viability after 48 hrs by MTT assay. Format: functional, cell-based. The conditions noted are these: MOLT-4, 48 h. In a few lines: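 Cells kept in RPMI1640 with 10% FBS at 37 °C, 5% CO2. Seeded and grown for 12 h, then exposed to a range of compound concentrations for 48 h. 0.5% MTT added for 4 h, formazan dissolved in DMSO, absorbance read at 570 nm.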

In series [9] the target is T2, Histone deacetylase 2. The conditions noted are these: A549, at 80 to 400 nM.
Series [10] has as its target Histone deacetylase. Put plainly: Inhibition of HDAC in human HeLa nuclear extract using Boc-Lys(acetyl)-AMC as substrate preincubated for 5 mins followed by substrate addition and measured after 30 mins by fluorescence assay. Type of series: cell-based.
Series [11] concerns Jurkat. Put plainly: Antiproliferative activity against human Jurkat cells assessed as reduction in cell viability after 48 hrs by MTT assay. Format: functional, cell-based.
Series [12] has as its target T5, Janus Kinase (JAK) (Homo sapiens) (UniProt P52333+P23458+O60674+P29597). Put plainly: Inhibition of JAK in human MDA-MB-231 cells assessed as downregulation of p-STAT3-Tyr705 level at 5 uM after 12 hrs by Western blot analysis. In general terms: Immunoblotting shows a protein as a band on a membrane.
A short description of series [13]: Drug level in BALB/c nu mouse xenografted with HEL cells at 100 mg/kg/day, ip administered for 5 days and measured after 0.5 to 4 hrs by LC-MS/MS analysis. Format: ADME, organism-based. The settings on record: in vivo. In a few lines:
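HEL-xenografted male BALB/c-nu mice dosed IP at 100 mg/kg/day for 5 days. Sacrificed 0.5, 1.0 and 4.0 h after the last dose. Plasma separated and stored at -80 °C. Tumors homogenized in normal saline (5:1 v/w) and sonicated. Samples deproteinized with methanol containing internal standard, centrifuged, diluted in methanol/acetonitrile and recentrifuged.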

Series [14] deals with HEL. Put plainly: Induction of apoptosis in HEL cells assessed as late apoptotic cells at 1 uM after 24 hrs by Annexin-V/propidium iodide staining-based flow cytometric analysis (reference value: 0.023%). Format: functional, Homo sapiens.
The nature of series [15]: Toxicity in BALB/c nu mouse xenografted with HEL cells assessed as change in body weight at 60 mg/kg/day, ip administered for 16 days and measured every day during compound dosing in presence of ruxolitinib. Format: organism-based. The settings on record: in vivo, 384 h.
Series [16] relates to K562. Put plainly: Induction of apoptosis in human K562 cells assessed as late apoptotic cells at 1 uM after 24 hrs by Annexin-V/propidium iodide staining-based flow cytometric analysis (reference value: 5.87%). Type of series: functional.
A short description of series [17]: Toxicity in BALB/c nu mouse xenografted with HEL cells assessed as injury to internal organs at 60 mg/kg/day, ip administered for 16 days and measured post-last dose in presence of ruxolitinib. Type of series: organism-based. The conditions noted are these: in vivo, 384 h.
Series [18] has as its system HEL. Put plainly: Induction of apoptosis in HEL cells assessed as necrotic apoptotic cells at 1 uM after 24 hrs by Annexin-V/propidium iodide staining-based flow cytometric analysis (reference value: 0.011%). Format: functional, Homo sapiens.
Series [19] concerns the target T1, Tyrosine-protein kinase JAK2. Put plainly: Inhibition of recombinant human JAK2 at 10 uM using Ulight-CAGAGAIETDKEYYTVKD as substrate measured after 60 mins by LANCE assay.
Series [20] concerns HEL. Put plainly: Induction of apoptosis in HEL cells assessed as viable cells at 1 uM after 24 hrs by Annexin-V/propidium iodide staining-based flow cytometric analysis (reference value: 87.5%). Format: functional, Homo sapiens.
Series [21] deals with HEL. Put plainly: Induction of apoptosis in HEL cells assessed as early apoptotic cells at 1 uM after 24 hrs by Annexin-V/propidium iodide staining-based flow cytometric analysis (reference value: 12.5%). Format: functional, Homo sapiens.
The subject of series [22] is K562. Put plainly: Induction of apoptosis in human K562 cells assessed as necrotic apoptotic cells at 1 uM after 24 hrs by Annexin-V/propidium iodide staining-based flow cytometric analysis (reference value: 0.827%). Type of series: functional.
The test system of series [23] is K562. Put plainly: Induction of apoptosis in human K562 cells assessed as viable cells at 1 uM after 24 hrs by Annexin-V/propidium iodide staining-based flow cytometric analysis (reference value: 85.7%). Format: functional.
Series [24] concerns the target T5, Janus Kinase (JAK) (Homo sapiens). Put plainly: Inhibition of JAK in human MDA-MB-231 cells assessed as decrease in upregulation of p-STAT3-Tyr705 level at 5 uM after 12 hrs in presence of ruxolitinib by Western blot analysis. Format: cell-based. In a few lines: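 MDA-MB-231 cells treated with compound or DMSO for 12 h, then lysed in SDS buffer and cleared by centrifugation. Lysate resolved by SDS-PAGE and transferred to nitrocellulose. Immunoblotted for p-STAT3 (Tyr705), total STAT3, acetyl-α-tubulin and acetyl-histone H3, with GAPDH as loading control. Detection by enhanced chemiluminescence.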

Series [25] concerns K562. Put plainly: Induction of apoptosis in human K562 cells assessed as early apoptotic cells at 1 uM after 24 hrs by Annexin-V/propidium iodide staining-based flow cytometric analysis (reference value: 7.55%). Type of series: functional.

Calls of active or inactive are those of the source. The rule behind the calls is not given here.

T1 sequence (O60674 whole entry): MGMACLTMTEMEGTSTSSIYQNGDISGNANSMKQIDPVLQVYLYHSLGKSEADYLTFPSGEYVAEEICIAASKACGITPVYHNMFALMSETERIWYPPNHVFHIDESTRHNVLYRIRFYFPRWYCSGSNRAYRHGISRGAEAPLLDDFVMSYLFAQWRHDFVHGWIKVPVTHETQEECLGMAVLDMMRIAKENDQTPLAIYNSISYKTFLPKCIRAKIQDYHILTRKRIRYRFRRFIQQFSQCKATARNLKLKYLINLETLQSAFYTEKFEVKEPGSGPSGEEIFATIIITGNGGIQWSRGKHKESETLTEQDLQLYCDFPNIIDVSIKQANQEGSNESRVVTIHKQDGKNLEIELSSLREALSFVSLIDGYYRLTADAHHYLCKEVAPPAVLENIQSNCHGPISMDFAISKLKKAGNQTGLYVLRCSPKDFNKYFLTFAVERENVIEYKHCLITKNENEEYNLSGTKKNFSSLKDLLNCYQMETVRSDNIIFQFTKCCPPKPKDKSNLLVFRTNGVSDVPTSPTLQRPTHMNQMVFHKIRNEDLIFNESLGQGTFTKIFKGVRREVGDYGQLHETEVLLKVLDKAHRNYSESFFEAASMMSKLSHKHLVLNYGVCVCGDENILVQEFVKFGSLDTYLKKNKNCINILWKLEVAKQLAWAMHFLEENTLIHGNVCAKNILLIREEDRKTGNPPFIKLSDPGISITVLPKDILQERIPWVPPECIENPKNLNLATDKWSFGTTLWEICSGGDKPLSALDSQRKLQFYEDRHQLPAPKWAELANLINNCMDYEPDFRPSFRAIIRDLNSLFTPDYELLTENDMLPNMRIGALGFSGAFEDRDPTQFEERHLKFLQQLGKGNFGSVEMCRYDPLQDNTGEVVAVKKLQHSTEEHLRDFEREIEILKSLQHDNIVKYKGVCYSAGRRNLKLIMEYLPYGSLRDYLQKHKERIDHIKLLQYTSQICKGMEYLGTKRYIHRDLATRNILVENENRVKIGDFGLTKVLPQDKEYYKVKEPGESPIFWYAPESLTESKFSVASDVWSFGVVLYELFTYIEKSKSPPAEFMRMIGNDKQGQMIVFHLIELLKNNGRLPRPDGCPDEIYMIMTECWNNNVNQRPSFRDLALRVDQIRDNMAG
T2 sequence (Q92769 whole entry): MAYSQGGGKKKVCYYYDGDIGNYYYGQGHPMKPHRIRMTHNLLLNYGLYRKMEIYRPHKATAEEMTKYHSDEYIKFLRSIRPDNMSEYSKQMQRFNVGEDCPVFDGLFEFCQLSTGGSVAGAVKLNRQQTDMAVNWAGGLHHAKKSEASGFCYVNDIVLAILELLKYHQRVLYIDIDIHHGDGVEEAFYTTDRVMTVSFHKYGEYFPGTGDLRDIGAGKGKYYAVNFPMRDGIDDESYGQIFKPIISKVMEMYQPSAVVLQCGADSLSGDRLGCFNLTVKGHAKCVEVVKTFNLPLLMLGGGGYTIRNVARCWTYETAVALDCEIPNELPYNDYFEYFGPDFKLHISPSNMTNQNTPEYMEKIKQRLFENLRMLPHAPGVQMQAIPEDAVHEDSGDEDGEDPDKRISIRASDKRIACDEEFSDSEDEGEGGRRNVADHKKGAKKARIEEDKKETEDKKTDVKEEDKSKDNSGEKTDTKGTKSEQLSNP

Consider `Clc1cccc(Nc2nc(Nc3cn[nH]c3)ncc2Cl)c1`, for which the inhibition entry in series [1] was “inactive”.

As usually defined, the IC50 is the concentration needed to halve the response being measured. For the molecule `CNc1nc(Nc2cnn(CCCCCCC(=O)NO)c2)ncc1Cl`, the IC50 is 36 nM in series [2]; 100 nM in [3]; 590 nM in series [4]; 190 nM in series [5]; 4070 nM in series [6]; 29 nM in series [7]. Moreover, the IC50 was found to be 110 nM in series [8], 15 nM in series [10] and 70 nM in series [11]. Moreover, in [9], the inhibition entry is “Active”.

As for `O=C(CCCCCCC(=O)Nc1ccccc1)NO` [VORINOSTAT], in [12], the outcome was Active. In series [13], the Drug uptake entry is “Active”. The Activity in series [14] is given as 44.6%; in series [15], “Non-Toxic”; in series [16], 17.3%; in series [17] it was “Non-Toxic”; in series [18] it was 2%; in series [20], 32.1%. The Activity in series [21] is on record as 21.3%; in series [22] it was 0.73%; in series [23] it was 67.6%; in [25], 14.5%. Moreover, the inhibition entry in series [19] is “inactive”. Further, the inhibition result in [24] was “Active”. In [8], the 50% inhibitory concentration (IC50) worked out at 400 nM.

(Values after ChEMBL document CHEMBL4346670, “Discovery of Novel Janus Kinase (JAK) and Histone Deacetylase (HDAC) Dual Inhibitors for the Treatment of Hematological Malignancies” (J Med Chem, 2019).)
